The test system of data set [1] is A549. The data set is described as follows: Cytotoxicity against human A549 cells assessed as reduction in cell viability at 5 to 20 uM incubated for 72 hrs by MTT assay. The conditions noted are these: a549, 72 h, dose 5-20 µM. In kind it is cell-based. The gist of the method:
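MTT viability assay in C2C12, HepG2 and A549 cells. Exposure was 24 h or 72 h for C2C12 and 72 h for HepG2 and A549. Three replicates per group, compared with the 0 μM group by Student's t test.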
On the technique in general: Formazan colour is commonly taken as a measure of viable cells.

Data set [2] is described as follows: Induction of cardiac hypertrophy in normal lean C57BL/6 mouse at 100 mg/kg, ig administered for 4 weeks. The note with it: in vivo, po, 672 h. In kind it is organism-based. In a few lines:
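Male C57BL/6 mice, 9 weeks old, dosed intragastrically daily for 4 weeks. After saline perfusion, organ weights and tibia length were recorded. Heart pieces were fixed in 4% paraformaldehyde, embedded in paraffin and stained with periodic acid-Schiff to show glycogen.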

Data set [3] in a line: Induction of glucose consumption in mouse C2C12 cells at 10 uM measured after 12 hrs by glucose oxidase method (reference value: 100 %). In kind it is functional. The gist of the method:
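Differentiated C2C12 myotubes were switched to DMEM containing 2.75 g/L glucose and treated for 12 h at 37 °C, with cell-free blank wells as reference. Glucose left in the medium was measured by the GOD-POD method at 570 nm. Consumption was derived by subtraction and expressed as percentage of the DMSO group.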

The subject of data set [4] is A549. The data set is described as follows: Activation of AMPK in human A549 cells harboring mutant LKB1. In kind it is cell-based.
In data set [5] the test system is Mus musculus. The experiment in a line: Activation of AMPK in normal lean C57BL/6 mouse assessed as increase in phosphorylated AMPK level in heart tissue at 100 mg/kg, ig administered for 4 weeks by Western blot analysis. In kind it is functional, organism-based. The gist of the method: (§1)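 Male C57BL/6 mice, 9 weeks old, dosed intragastrically once daily for 4 weeks alongside vehicle controls. Heart and skeletal muscle were homogenized in RIPA buffer with protease/phosphatase inhibitors and centrifuged at 10,600 g for 20 min. About 30 µg protein was blotted for p-AMPK and p-ACC and detected by ECL.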

The nature of data set [6]: Metabolic stability in ICR/CD-1 mouse liver microsomes assessed as intrinsic clearance preincubated for 5 mins followed by NADPH addition and measured up to 45 mins by LC/MS analysis. The conditions noted are these: time 50 min, read-out: CLH. The format is ADME, Microsome. In a few lines: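 Compound and liver microsomes in preheated potassium phosphate buffer, held at 37 °C for 5 min. Reaction started with NADPH and stopped at 0, 5, 15, 30 and 45 min with acetonitrile containing tolbutamide internal standard. Samples centrifuged at 6000 rpm for 15 min, supernatant analysed by LC/MS. Ketanserin run as assay control. Performed by a contract lab.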
(Liver microsomes are vesicles of endoplasmic reticulum, rich in cytochrome P450 enzymes.)

Data set [7] relates to C2C12. The experiment in a line: Activation of AMPK in mouse C2C12 cells with SiRNA-induced LKB1 knock down assessed as increase in ACC phosphorylation. The format is cell-based.
The test system of data set [8] is Mus musculus. The experiment in a line: Antihyperglycemic activity in db/db mouse assessed as reduction in fasting blood glucose level at 100 mg/kg, ig administered once daily for 2 to 6 weeks. The format is functional, organism-based. The note with it: time 2-6 weeks. The gist of the method:
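db/db mice, 5 weeks old, grouped by matching baseline blood glucose and body weight. Dosed intragastrically once daily at 100 mg/kg in 0.5% methylcellulose; vehicle-treated db/db and db/m mice served as controls. Body weight and fasting blood glucose measured weekly. Serum ALT and AST measured after 10 weeks. Data given as mean ± SEM.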

The test system of data set [9] is Mus musculus. The experiment in a line: Hypoglycemic activity in 6 hrs fasted ig dosed normal lean C57BL/6 mouse assessed as improved glucose tolerance pretreated for 2 hrs followed by glucose challenge and measured up to 90 mins post glucose challenge starting from 120 mins prior to […] by IPGTT. The format is functional, organism-based. The note with it: dose 25-100 mg/kg, time 210.0 min. In a few lines: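 C57BL/6 mice (male, 8-10 weeks, n=6 per group) fasted 6 h, then given compound or vehicle intragastrically. Two hours later, 20% glucose was injected i.p. at 2 g/kg. Tail-vein glucose read by glucometer at -120, 0, 20, 40, 60 and 90 min, and net AUC calculated. Doses were 25, 50 and 100 mg/kg.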

For data set [10], the system named is C2C12. The data set is described as follows: Activation of AMPK in mouse C2C12 cells with SiRNA-induced LKB1 knock down assessed as increase in AMPK phosphorylation. In kind it is cell-based.
Data set [11] in a line: Toxicity in C57BL/6 mouse assessed as change in heart weight/tibia length ratio at 50 to 200 mg/kg, ig administered for 4 weeks. In kind it is organism-based. The conditions noted are these: in vivo, po, 672 h, dose 50-200 mg/kg. In a few lines: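 Male C57BL/6 mice (6 per group) given 50, 100 or 200 mg/kg intragastrically daily for 4 weeks. Saline-perfused hearts were weighed and examined for gross morphology, with representative hearts chosen by similar body weight. Heart weight was expressed relative to body weight and to tibia length.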

Data set [12] is described as follows: Metabolic stability in ICR/CD-1 mouse liver microsomes assessed as half life preincubated for 5 mins followed by NADPH addition and measured up to 45 mins by LC/MS analysis. The format is ADME, Microsome. The conditions noted are these: time 50 min. The gist of the method:
(§2)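 Compound was preincubated with mouse (ICR/CD-1) or human liver microsomes in potassium phosphate buffer at 37 °C for 5 min, then NADPH was added to start the reaction. Samples were quenched with acetonitrile containing tolbutamide internal standard at 0, 5, 15, 30 and 45 min. Parent compound measured by LC/MS; ketanserin served as control.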

The test system of data set [13] is Mus musculus. The data set is described as follows: Activation of AMPK in normal lean C57BL/6 mouse assessed as increase in phosphorylated ACC level in skeletal muscle at 100 mg/kg, ig administered for 4 weeks by Western blot analysis. The conditions noted are these: Skeletal muscle tissue. In kind it is functional, organism-based. The gist of the method: as §1
(In western blotting, separated proteins are transferred to a membrane and probed.)

Data set [14] relates to BEAS-2B. The experiment in a line: Activation of AMPK in human BEAS-2B cells harboring wild type LKB1. The format is cell-based. The note with it: filed as activator.
In data set [15] the test system is C2C12. The experiment in a line: Activation of AMPK in mouse C2C12 cells assessed as increase in AMPK phosphorylation in presence of CaMKKbeta inhibitor STO-609. In kind it is cell-based. The note with it: filed as activator.
Data set [16] has as its system Huh-7. The data set is described as follows: Activation of AMPK in human HuH-7 cells assessed as increase in AMPK phosphorylation at 1 to 20 uM measured after 2 to 12 hrs by Western blotting analysis. The format is cell-based. The conditions noted are these: filed as activator, dose 1-20 µM, time 2-12 hrs. The gist of the method:
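HepG2 and HuH-7 cells in medium with 10% FBS and penicillin/streptomycin at 37 °C, 5% CO₂. Treated with a range of concentrations for 2 h, or with 10 μM over a time course. Cells lysed in RIPA buffer with protease/phosphatase inhibitors; ~30 µg protein per lane blotted for p-AMPK, AMPK, p-ACC, ACC, with GAPDH or β-actin as loading control. Detected by ECL.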

Data set [17] relates to C2C12. The experiment in a line: Activation of AMPK in mouse C2C12 cells assessed as increase in AMPK phosphorylation at Thr172 residue at 10 uM measured after 2 hrs by Western blot analysis. The format is cell-based. The conditions noted are these: filed as activator. The gist of the method:
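C2C12 myoblasts differentiated in DMEM with 2% horse serum for 5-7 days until myotubes formed. Treated for 2 h, either at 10 μM or across a concentration range, or at 10 μM over a time course. RIPA lysates (~30 µg protein) blotted for p-AMPK/AMPK and p-ACC/ACC, detected by ECL. The p-AMPK/AMPK ratio is expressed as fold of the DMSO vehicle.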

The species named for data set [18] is Homo sapiens. The data set is described as follows: Activation of AMPK alpha1/beta1/gamma1 (unknown origin).
For data set [19], the species on record is Mus musculus. The data set is described as follows: Improvement in lipid homeostasis in db/db mouse assessed as effect on serum total cholesterol level. In kind it is functional, organism-based.
A short description of data set [20]: Metabolic stability in human liver microsomes assessed as half life preincubated for 5 mins followed by NADPH addition and measured up to 45 mins by LC/MS analysis. In kind it is ADME, Microsome. The note with it: time 50 min. In a few lines:
as §2

In general, half-life refers to the time in which the quantity being followed falls by half.

SMILES strings stand for the structures. Calls of active or inactive are those of the source. No cut-off for these calls is given here.

For the compound `CC(C)(Oc1ccc(Cl)cc1)C(=O)Nc1ccc(OCc2ccc(C#N)cc2)cc1`, the Activity entry in [1] was “Non-Toxic”; in data set [2], “Non-Toxic”; in data set [3], 151.8%; in [9] it was “Dose-dependent effect”; in data set [11], “Non-Toxic”. The outcome in data set [4], in data set [5], in data set [7], in data set [10], in data set [18] and in data set [19] was inactive. For the same compound, the CLint scaled in [6] is 152 mL/min/kg. Also, the result in data set [8], in [13], in data set [14], in data set [15], in [16] and in data set [17] was Active. The half-life was found to be 0.6 h in data set [12] and 1.62 h in data set [20].

For the origin of these results see ChEMBL document CHEMBL4765352, “Discovery of AdipoRon analogues as novel AMPK activators without inhibiting mitochondrial complex I” (Eur J Med Chem, 2020).
